{
  "source": "paper PMC11335262",
  "about": "(Cellular and Molecular Life Sciences: CMLS, 2024)",
  "key": {"[1]": {"target": "α9α10^α9TM2TM3loop (Rattus norvegicus, UniProt P43144+Q9JLB5, A292S/P291A/S288I/S294N)", "sequence (P43144 26-479, stated change not applied)": "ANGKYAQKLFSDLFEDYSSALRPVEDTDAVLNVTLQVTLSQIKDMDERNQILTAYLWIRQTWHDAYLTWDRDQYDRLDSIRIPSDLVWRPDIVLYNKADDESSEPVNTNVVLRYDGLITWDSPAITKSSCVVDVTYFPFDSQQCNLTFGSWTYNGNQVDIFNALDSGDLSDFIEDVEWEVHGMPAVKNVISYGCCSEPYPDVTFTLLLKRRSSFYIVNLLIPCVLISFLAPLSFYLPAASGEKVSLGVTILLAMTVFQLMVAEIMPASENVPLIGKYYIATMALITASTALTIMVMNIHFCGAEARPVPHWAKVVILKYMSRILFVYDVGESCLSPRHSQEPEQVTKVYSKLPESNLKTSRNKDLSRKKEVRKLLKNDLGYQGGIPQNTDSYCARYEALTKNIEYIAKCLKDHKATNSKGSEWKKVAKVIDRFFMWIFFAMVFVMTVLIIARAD", "sequence (Q9JLB5 25-447 S288I/P291A/A292S/S294N)": "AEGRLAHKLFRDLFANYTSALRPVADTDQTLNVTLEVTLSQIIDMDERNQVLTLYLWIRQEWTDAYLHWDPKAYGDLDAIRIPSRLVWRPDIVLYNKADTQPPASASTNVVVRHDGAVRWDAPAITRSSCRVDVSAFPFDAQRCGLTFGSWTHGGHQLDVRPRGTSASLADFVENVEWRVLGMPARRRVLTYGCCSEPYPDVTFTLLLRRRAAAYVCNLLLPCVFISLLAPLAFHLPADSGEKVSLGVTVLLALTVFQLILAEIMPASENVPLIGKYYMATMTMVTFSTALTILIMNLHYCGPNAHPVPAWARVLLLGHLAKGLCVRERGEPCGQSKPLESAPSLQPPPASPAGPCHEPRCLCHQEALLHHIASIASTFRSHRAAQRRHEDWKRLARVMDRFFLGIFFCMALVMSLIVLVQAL", "experiment": "ACh-evoked currents, two-electrode voltage-clamp in X. laevis oocytes", "format": "cell-based", "conditions": "prolonged (1 min) ACh application"}, "[2]": {"test_system": "α9E72Qα10", "experiment": "ACh-evoked currents, two-electrode voltage-clamp in X. laevis oocytes", "format": "cell-based, rat", "conditions": "1 mM ACh; α9E72Qα10 mutant receptor", "method_in_brief": "(§1)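 Rat subunit cRNAs (0.01–1.0 ng in 50 nl water, 1:1 molar ratio when co-injected) were injected into stage V–VI X. laevis oocytes kept in Barth's solution at 18 °C. Oocytes were preloaded 3 h with 100 µM BAPTA-AM.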"}, "[3]": {"target": "α9α10 nAChR (Rattus norvegicus, UniProt P43144+Q9JLB5)", "sequence (P43144 26-479)": "as the sequence (P43144 26-479, stated change not applied) above", "sequence (Q9JLB5 25-447)": "as the sequence (Q9JLB5 25-447 S288I/P291A/A292S/S294N) above, with I264S, A267P, S268A, N270S counted along it", "conditions": "prolonged ACh application; cited from earlier work"}, "[4]": {"test_system": "α9^α10TM2TM3loop", "experiment": "ACh-evoked currents, two-electrode voltage-clamp in X. laevis oocytes", "format": "cell-based, rat", "conditions": "1 mM ACh; α9^α10TM2TM3loop injected alone or co-injected with α9", "method_in_brief": "as §1"}, "[5]": {"test_system": "α9E202Qα10", "experiment": "ACh-evoked currents, two-electrode voltage-clamp in X. laevis oocytes", "format": "cell-based, rat", "conditions": "1 mM ACh; α9E202Qα10 mutant receptor", "method_in_brief": "as §1"}, "[6]": {"test_system": "homomeric α9 nAChR", "conditions": "cited from earlier work"}},
  "data": [
    {"smiles": "CC(=O)OCC[N+](C)(C)C", "note": "[ACh, Acetylcholine]", "values": [
      {"measurement": "remaining current after 20 s of the peak response to ACh", "setting": "[1]", "value": "61.9 ± 4.6", "unit": "%"},
      {"measurement": "response to ACh (in words)", "setting": "[2]", "value": "failed to respond"},
      {"measurement": "remaining current after 20 s of the peak response to ACh", "setting": "[3]", "value": "57.1 ± 4.3", "unit": "%"},
      {"measurement": "response to ACh (in words)", "setting": "[4]", "value": "did not render functional receptors"},
      {"measurement": "response to ACh (in words)", "setting": "[5]", "value": "failed to respond"},
      {"measurement": "maximal amplitude of responses", "setting": "[6]; 100 µM ACh, absence of extracellular Ca^2+", "value": "182 ± 20", "unit": "nA"},
      {"measurement": "EC50", "setting": "[6]; ACh concentration-response, ref 45 (Verbitsky et al. 2000)", "value": "11.4 ± 0.8", "unit": "µM"},
      {"measurement": "remaining current after 20 s of the peak response to ACh", "setting": "[6]; prolonged application of a high ACh concentration", "value": "94.9 ± 1.6", "unit": "%"}
    ]}
  ]
}
